Assay results reported in PubChem BioAssay AID651830 (Vanderbilt Specialized Chemistry Center, 2012).
Activity calls are given as the source filed them.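 The calls were made as follows: active = inhibition above 50% in the panel binding assay; inactive = inhibition of 50% or less.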

Assay: off-target binding across receptor panel, profiling panel, selectivity assay for mGlu3 NAM project, biochemical, Eurofins PanLabs, radioligand binding (AID 651830)
Settings: at 10 µM, stronger effect = higher value
In short: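 Also added: radioligand selective for each panel target / Read-out basis: % inhibition of radioligand binding / Signal: radioligand displacement measurement in binding assay / Controls: reference standards included in every assay run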

In the case of `COc1ccc(C#Cc2ccc(C(=O)N3CCC[C@@H](O)C3)c(F)c2)cc1`, the inhibition is reported as 74% (active), the inhibition (measured here: 5-HT1A binding) is reported as 71% and the inhibition (measured here: 5-HT2B binding) is reported as -12%. The inhibition (measured here: N-type calcium channel binding) was 22%, the inhibition (measured here: P2X binding) was 31% and the inhibition (measured here: adenosine A3 binding) was 45%. For the same compound, the inhibition (measured here: alpha1D adrenergic binding) was 20%, the inhibition (measured here: dopamine D3 binding) was 24% and the inhibition (measured here: hERG binding) was 28%. For the same compound, the inhibition (measured here: kainate receptor binding) was 19%, the inhibition (measured here: norepinephrine transporter binding) was 25% and the inhibition (measured here: serotonin transporter binding) was -1%. The inhibition (measured here: sigma1 binding) was 33%.
